# Reference: ChEMBL document CHEMBL3608222, “Discovery and structure-guided optimization of tert-butyl 6-(phenoxymethyl)-3-(trifluoromethyl)benzoates as liver X receptor agonists” (Bioorg Med Chem Lett, 2015)
# Active and inactive are the calls of the source. No cut-off for these calls is given here.
# Target: Retinoic acid receptor RXR-alpha/oxysterols receptor LXR-beta (Homo sapiens, UniProt P55055)
# Assay: Binding affinity to His-LXRbeta/FLAG-RXRalpha (unknown origin) by FITC-labeled T0901317 based fluorescence polarization assay
# Assay type: protein-complex assay
# Conditions: not given
# Chain of Retinoic acid receptor RXR-alpha/oxysterols receptor LXR-beta (P19793 whole entry, one chain of several): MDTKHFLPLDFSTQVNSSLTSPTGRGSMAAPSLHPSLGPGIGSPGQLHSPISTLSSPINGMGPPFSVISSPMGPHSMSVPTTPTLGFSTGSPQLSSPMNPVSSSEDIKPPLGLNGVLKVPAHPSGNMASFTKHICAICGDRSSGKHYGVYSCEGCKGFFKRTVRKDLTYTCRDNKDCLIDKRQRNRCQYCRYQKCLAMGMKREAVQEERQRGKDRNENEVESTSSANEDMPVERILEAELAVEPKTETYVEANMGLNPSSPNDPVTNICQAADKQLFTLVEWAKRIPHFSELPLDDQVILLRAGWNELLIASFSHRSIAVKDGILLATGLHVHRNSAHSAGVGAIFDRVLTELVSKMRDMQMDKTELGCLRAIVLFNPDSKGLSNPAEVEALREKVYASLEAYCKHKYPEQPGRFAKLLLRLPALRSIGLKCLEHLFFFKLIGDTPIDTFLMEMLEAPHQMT
row,Ki,Compound
1,170 nM,CC(=O)N(C)c1ccc(OCc2ccc(C(F)(F)F)c(O)c2C(=O)OC(C)(C)C)cc1
2,3400 nM,CC(C)(C)OC(=O)c1cc(C(F)(F)F)ccc1COc1ccc(-c2cccc(C(=O)O)c2)cc1
3,1200 nM,CC(C)(C)OC(=O)c1cc(C(F)(F)F)ccc1COc1ccc(CCCCCC(=O)O)cc1
4,260 nM,CC(C)(C)OC(=O)c1cc(C(F)(F)F)ccc1COc1ccc(-c2ccc(CC(=O)O)cc2)cc1

# System: not listed separately
# Assay: Plasma concentration in mouse at 10 mg/kg, po measured at 6 hrs
# Assay type: ADME, organism-based
# Conditions: not given
# In short: (§1)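 Mice given a single oral dose of 10 mg/kg. Plasma concentration measured in µg/ml as Cmax and at 6 h.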
row,concentration at 6 h,Compound
1,670 ng/mL,CC(=O)N(C)c1ccc(OCc2ccc(C(F)(F)F)c(O)c2C(=O)OC(C)(C)C)cc1
2,5300 ng/mL,CC(C)(C)OC(=O)c1c(COc2ccc(-c3ccc(CC(=O)O)cc3)cc2)ccc(C(F)(F)F)c1O

# System: RAW264.7
# Assay: […] of cholesterol efflux in mouse RAW264.7 cells at 1 uM using [4-14C]-cholesterol incubated for 24 hrs by scintillation counting method relative to T0901317
# Assay type: functional
# Conditions: not given
# In short: (§2)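 RAW264.7 cells were labeled 2 days with 0.2 µCi/ml [4-14C]-cholesterol in DMEM/1% FBS and washed with 0.2% BSA/PBS. Medium with or without 10 µg/ml apoAI was added, with compound (final 0.01–1 µM) or DMSO, for about 24 h. Medium and cell radioactivity were counted. ApoAI-dependent efflux % = efflux(+apoAI) minus mean efflux(−apoAI); % efficacy is given at the stated concentration.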
row,Compound,Efficacy
1,CC(C)(C)OC(=O)c1c(COc2ccc(-c3cccc(CC(=O)O)c3)cc2)ccc(C(F)(F)F)c1O,58%
2,CC(C)(C)OC(=O)c1c(COc2ccc(-c3ccc(CC(=O)O)cc3)cc2)ccc(C(F)(F)F)c1O,69%

# System: Cynomolgus monkey
# Assay: Toxicity in cynomolgus monkey assessed as effect on plasma triglyceride levels at 0.1 to 10 mg/kg, po dosed daily for 14 days
# Assay type: organism-based, Macaca fascicularis
# Conditions: in vivo, 336 h
# In short: (§3)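 Cynomolgus monkeys dosed daily by oral gavage at 0, 0.1, 0.3, 1, 3 or 10 mg/kg for 14 days, n = 6/group. Blood ABCA1 mRNA was measured on Day 1 and Day 14; plasma triglyceride was measured after single and repeated dosing. Mean + SE.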
row,Compound,Activity
1,CC(C)(C)OC(=O)c1c(COc2ccc(-c3ccc(CC(=O)O)cc3)cc2)ccc(C(F)(F)F)c1O,Non-toxic

# System: Mus musculus
# Assay: Toxicity in C57Bl/6 mouse assessed as effect on plasma triglyceride levels at 1 mg/kg, po dosed daily for 7 days
# Assay type: organism-based
# Conditions: in vivo, 168 h
# In short: (§4)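 C57Bl/6 mice dosed daily by oral gavage at 1 mg/kg for 7 days, n = 5/group. Liver FAS and SCD-1 mRNA and plasma TG were then measured. Groups compared with vehicle by Dunnett's test, p <0.05.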
row,Compound,Activity
1,CC(C)(C)OC(=O)c1c(COc2ccc(-c3ccc(CC(=O)O)cc3)cc2)ccc(C(F)(F)F)c1O,Non-toxic

# Target: T1, Oxysterols receptor LXR-beta (Homo sapiens, UniProt P55055)
# T1 sequence (P55055 whole entry): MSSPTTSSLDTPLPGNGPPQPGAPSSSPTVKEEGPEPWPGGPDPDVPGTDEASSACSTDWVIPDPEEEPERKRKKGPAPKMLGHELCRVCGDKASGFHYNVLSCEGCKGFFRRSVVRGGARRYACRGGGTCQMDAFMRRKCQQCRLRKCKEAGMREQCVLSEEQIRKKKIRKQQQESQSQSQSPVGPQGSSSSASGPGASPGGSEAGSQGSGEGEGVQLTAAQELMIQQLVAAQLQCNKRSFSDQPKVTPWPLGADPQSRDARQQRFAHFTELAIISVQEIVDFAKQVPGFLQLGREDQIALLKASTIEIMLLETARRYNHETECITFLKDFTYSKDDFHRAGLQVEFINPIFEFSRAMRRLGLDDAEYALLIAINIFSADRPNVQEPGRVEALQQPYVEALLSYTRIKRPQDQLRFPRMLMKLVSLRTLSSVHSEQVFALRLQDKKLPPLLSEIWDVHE
# Assay: Agonist activity at human LXRbeta expressed in African green monkey kidney CV1 cells co-expressing pTAL-LXRE including LXR response element incubated for 20 hrs by luciferase reporter gene assay
# Assay type: cell-based, CV-1
# Conditions: not given
# In short: (§5)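 CV-1 cells grown in DMEM with 10% charcoal/dextran-treated FBS at 37 °C, seeded 20 h before transfection. Cells were lipofected with pcDNA-hLXRa or pcDNA-hLXRb plus the pTAL-LXRE luciferase reporter. After 3 h, medium was added, then compound in DMSO. Incubation about 20 h before luciferase luminescence read-out.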
row,EC50,Compound
1,530 nM,CC(C)(C)OC(=O)c1c(COc2ccc(-c3cccc(CC(=O)O)c3)cc2)ccc(C(F)(F)F)c1O
2,260 nM,CC(=O)N(C)c1ccc(OCc2ccc(C(F)(F)F)c(O)c2C(=O)OC(C)(C)C)cc1
3,160 nM,CC(C)(C)OC(=O)c1c(COc2ccc(-c3ccc(CC(=O)O)cc3)cc2)ccc(C(F)(F)F)c1O

# System: Mus musculus
# Assay: Effect on FAS mRNA expression in C57Bl/6 mouse liver at 1 mg/kg, po dosed daily for 7 days
# Assay type: functional, organism-based
# Conditions: not given
# In short: as §4
row,Compound,Activity
1,CC(C)(C)OC(=O)c1c(COc2ccc(-c3ccc(CC(=O)O)cc3)cc2)ccc(C(F)(F)F)c1O,inactive

# System: Mus musculus
# Assay: Effect on SCD1 mRNA expression in C57Bl/6 mouse liver at 1 mg/kg, po dosed daily for 7 days
# Assay type: functional, organism-based
# Conditions: not given
# In short: as §4
row,Compound,Activity
1,CC(C)(C)OC(=O)c1c(COc2ccc(-c3ccc(CC(=O)O)cc3)cc2)ccc(C(F)(F)F)c1O,inactive

# System: Cynomolgus monkey
# Assay: Toxicity in cynomolgus monkey assessed as effect on plasma triglyceride levels at 0.1 to 10 mg/kg, po administered as single dose
# Assay type: organism-based, Macaca fascicularis
# Conditions: in vivo
# In short: as §3
row,Compound,Activity
1,CC(C)(C)OC(=O)c1c(COc2ccc(-c3ccc(CC(=O)O)cc3)cc2)ccc(C(F)(F)F)c1O,Non-toxic

# System: Cynomolgus monkey
# Assay: Increase in ABCA1 mRNA expression in cynomolgus monkey blood at 0.1 to 10 mg/kg, po dosed daily for 14 days measured on day 1
# Assay type: functional, organism-based
# Conditions: Macaca fascicularis
# In short: as §3
row,Compound,Activity
1,CC(C)(C)OC(=O)c1c(COc2ccc(-c3ccc(CC(=O)O)cc3)cc2)ccc(C(F)(F)F)c1O,Dose-dependent effect

# Target: T2, Oxysterols receptor LXR-alpha (Homo sapiens) (UniProt Q13133)
# T2 sequence (whole entry): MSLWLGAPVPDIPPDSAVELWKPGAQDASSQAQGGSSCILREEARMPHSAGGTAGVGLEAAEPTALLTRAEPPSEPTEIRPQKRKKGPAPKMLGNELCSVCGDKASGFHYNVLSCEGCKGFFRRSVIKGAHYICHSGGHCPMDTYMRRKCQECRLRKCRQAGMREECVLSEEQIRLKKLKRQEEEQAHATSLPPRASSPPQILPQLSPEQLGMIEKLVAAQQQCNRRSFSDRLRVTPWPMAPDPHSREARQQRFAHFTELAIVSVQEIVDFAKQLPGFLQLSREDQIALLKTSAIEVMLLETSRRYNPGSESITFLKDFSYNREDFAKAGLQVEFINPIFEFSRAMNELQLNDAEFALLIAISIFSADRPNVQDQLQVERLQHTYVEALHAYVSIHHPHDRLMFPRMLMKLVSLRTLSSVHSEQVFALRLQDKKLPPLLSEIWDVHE
# Assay: Agonist activity at human LXRalpha expressed in African green monkey kidney CV1 cells co-expressing pTAL-LXRE including LXR response element incubated for 20 hrs by luciferase reporter gene assay relative to T0901317
# Assay type: cell-based
# Conditions: CV-1
# In short: as §5
row,Efficacy,Compound
1,39%,CC(C)(C)OC(=O)c1c(COc2ccc(-c3cccc(CC(=O)O)c3)cc2)ccc(C(F)(F)F)c1O
2,89%,CC(=O)N(C)c1ccc(OCc2ccc(C(F)(F)F)c(O)c2C(=O)OC(C)(C)C)cc1
3,79%,CC(C)(C)OC(=O)c1c(COc2ccc(-c3ccc(CC(=O)O)cc3)cc2)ccc(C(F)(F)F)c1O

# System: Cynomolgus monkey
# Assay: Increase in ABCA1 mRNA expression in cynomolgus monkey blood at 0.1 to 10 mg/kg, po dosed daily for 14 days measured on day 14
# Assay type: functional, organism-based
# Conditions: Macaca fascicularis
# In short: as §3
row,Compound,Activity
1,CC(C)(C)OC(=O)c1c(COc2ccc(-c3ccc(CC(=O)O)cc3)cc2)ccc(C(F)(F)F)c1O,Dose-dependent effect

# Target: T3, Oxysterols receptor LXR-beta (Homo sapiens) (UniProt P55055)
# T3 sequence (whole entry): T1 sequence (P55055 whole entry)
# Assay: Agonist activity at human LXRbeta expressed in African green monkey kidney CV1 cells co-expressing pTAL-LXRE including LXR response element incubated for 20 hrs by luciferase reporter gene assay relative to T0901317
# Assay type: cell-based
# Conditions: CV-1
# In short: as §5
row,Efficacy,Compound
1,27%,CC(C)(C)OC(=O)c1c(COc2ccc(-c3cccc(CC(=O)O)c3)cc2)ccc(C(F)(F)F)c1O
2,76%,CC(=O)N(C)c1ccc(OCc2ccc(C(F)(F)F)c(O)c2C(=O)OC(C)(C)C)cc1
3,51%,CC(C)(C)OC(=O)c1c(COc2ccc(-c3ccc(CC(=O)O)cc3)cc2)ccc(C(F)(F)F)c1O

# Target: T4, Oxysterols receptor LXR-alpha (Homo sapiens, UniProt Q13133)
# T4 sequence (Q13133 whole entry): T2 sequence (whole entry)
# Assay: Agonist activity at human LXRalpha expressed in African green monkey kidney CV1 cells co-expressing pTAL-LXRE including LXR response element incubated for 20 hrs by luciferase reporter gene assay
# Assay type: cell-based, CV-1
# Conditions: not given
row,EC50,Compound
1,1300 nM,CC(C)(C)OC(=O)c1c(COc2ccc(-c3cccc(CC(=O)O)c3)cc2)ccc(C(F)(F)F)c1O
2,280 nM,CC(=O)N(C)c1ccc(OCc2ccc(C(F)(F)F)c(O)c2C(=O)OC(C)(C)C)cc1
3,510 nM,CC(C)(C)OC(=O)c1c(COc2ccc(-c3ccc(CC(=O)O)cc3)cc2)ccc(C(F)(F)F)c1O

# Target: Retinoic acid receptor RXR-alpha/oxysterols receptor LXR-alpha (Homo sapiens, UniProt Q13133)
# Sequence (P19793 whole entry, one chain of several): as the sequence (P19793 whole entry, one chain of several) above
# Assay: Binding affinity to His-LXRalpha/FLAG-RXRalpha (unknown origin) by FITC-labeled T0901317 based fluorescence polarization assay
# Assay type: protein-complex assay
# Conditions: not given
row,Ki,Compound
1,270 nM,CC(=O)N(C)c1ccc(OCc2ccc(C(F)(F)F)c(O)c2C(=O)OC(C)(C)C)cc1
2,6300 nM,CC(C)(C)OC(=O)c1cc(C(F)(F)F)ccc1COc1ccc(-c2cccc(C(=O)O)c2)cc1
3,8600 nM,CC(C)(C)OC(=O)c1cc(C(F)(F)F)ccc1COc1ccc(CCCCCC(=O)O)cc1
4,1000 nM,CC(C)(C)OC(=O)c1cc(C(F)(F)F)ccc1COc1ccc(-c2ccc(CC(=O)O)cc2)cc1

# System: not listed separately
# Assay: Cmax in mouse at 10 mg/kg, po
# Assay type: ADME, organism-based
# Design: dose 10 mg/kg, route oral
# Conditions: in vivo
# In short: as §1
row,Cmax,Compound
1,1000 ng/mL,CC(=O)N(C)c1ccc(OCc2ccc(C(F)(F)F)c(O)c2C(=O)OC(C)(C)C)cc1
2,8900 ng/mL,CC(C)(C)OC(=O)c1c(COc2ccc(-c3ccc(CC(=O)O)cc3)cc2)ccc(C(F)(F)F)c1O

# System: RAW264.7
# Assay: […] of cholesterol efflux in mouse RAW264.7 cells at 0.1 using [4-14C]-cholesterol incubated for 24 hrs by scintillation counting method relative to T0901317
# Assay type: functional
# Conditions: not given
# In short: as §2
row,Compound,Efficacy
1,CC(C)(C)OC(=O)c1c(COc2ccc(-c3cccc(CC(=O)O)c3)cc2)ccc(C(F)(F)F)c1O,3%
2,CC(C)(C)OC(=O)c1c(COc2ccc(-c3ccc(CC(=O)O)cc3)cc2)ccc(C(F)(F)F)c1O,57%
